Values belong to the molecule of their own block, whether it stands above or below them.
What was measured:
[1] = test system: Rattus norvegicus; test: Hypolipidemic activity in Wistar rat assessed as reduction in plasma triglyceride level at 449 umol/kg/day administered through diet for 4 days; assay type: functional; conditions: 96 h
[2] = test system: Rattus norvegicus; test: Increase in liver weight in Wistar rat at 449 umol/kg/day administered through diet for 4 days; assay type: ADME, organism-based; conditions: in vivo, po, 96 h
[3] = test system: Rattus norvegicus; test: Hypolipidemic activity in Wistar rat assessed as reduction in plasma cholesterol level at 449 umol/kg/day administered through diet for 4 days; assay type: functional; conditions: 96 h
In short: (§1)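 Young male Wistar rats, 170-190 g initial weight, groups of six, given compound mixed thoroughly into Purina Lab Chow ad libitum for 4 or 10 days as stated. Daily dose calculated from food consumption and body weight. Bled by cardiac puncture at end of treatment; plasma cholesterol measured by automated procedure. Expressed as percent reduction versus simultaneous untreated control group; Student's t test.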

[4] = test system: Rattus norvegicus; test: Hypolipidemic activity in Wistar rat assessed as reduction in plasma triglyceride level at 482 umol/kg/day administered through diet for 4 days; assay type: functional; conditions: 96 h
In short: (§2)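 Young male Wistar rats (initial weight 170-190 g), groups of six, fed compound mixed into Purina Lab Chow ad libitum for 4 or 10 days; daily dose calculated from food consumption and body weight. Bled by cardiac puncture; plasma cholesterol and triglycerides by automated procedures; percent reduction versus simultaneous untreated controls, Student's t test.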

[5] = test system: Rattus norvegicus; test: Hypolipidemic activity in Wistar rat assessed as reduction in plasma cholesterol level at 482 umol/kg/day administered through diet for 4 days; assay type: functional; conditions: 96 h; in short: as §1
[6] = test system: Rattus norvegicus; test: Increase in liver weight in Wistar rat at 482 umol/kg/day administered through diet for 4 days; assay type: ADME, organism-based; conditions: in vivo, po, 96 h
In short: (§3)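 Male Wistar rats (170-190 g initial), groups of six, dosed via diet ad libitum for 4 or 10 days, daily dose from food consumption. Liver wet weight measured, expressed as g/100 g final body weight, compared with untreated controls run simultaneously.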

[7] = test system: Rattus norvegicus; test: Hypolipidemic activity in Wistar rat assessed as reduction in plasma cholesterol level at 430 umol/kg/day administered through diet for 4 days; assay type: functional; conditions: 96 h; in short: as §1
[8] = test system: Rattus norvegicus; test: Increase in cholesterol level in Wistar rat liver at 430 umol/kg/day administered through diet for 4 days; assay type: ADME, organism-based; conditions: in vivo, po, 96 h
In short: (§4)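 Male Wistar rats (170-190 g), six per group, given compound by admixture to lab chow ad libitum for 4 or 10 days, dose derived from food intake. Liver cholesterol determined by automated procedure, expressed as mg/g wet tissue, compared with an untreated control group by Student's t test.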

[9] = test system: Rattus norvegicus; test: Increase in liver weight in Wistar rat at 430 umol/kg/day administered through diet for 4 days; assay type: ADME, organism-based; conditions: in vivo, po, 96 h; in short: as §3
[10] = test system: Rattus norvegicus; test: Hypolipidemic activity in Wistar rat assessed as reduction in plasma triglyceride level at 430 umol/kg/day administered through diet for 4 days; assay type: functional; conditions: 96 h; in short: as §2
[11] = test system: Rattus norvegicus; test: Hypolipidemic activity in Wistar rat assessed as reduction in plasma cholesterol level at 420 umol/kg/day administered through diet for 4 days; assay type: functional; conditions: 96 h; in short: as §1
[12] = test system: Rattus norvegicus; test: Increase in liver weight in Wistar rat at 420 umol/kg/day administered through diet for 4 days; assay type: ADME, organism-based; conditions: in vivo, po, 96 h; in short: as §3
[13] = test system: Rattus norvegicus; test: Hypolipidemic activity in Wistar rat assessed as reduction in plasma triglyceride level at 420 umol/kg/day administered through diet for 10 days; assay type: functional; conditions: 240 h; in short: as §2
[14] = test system: Rattus norvegicus; test: Increase in cholesterol level in Wistar rat liver at 420 umol/kg/day administered through diet for 10 days; assay type: ADME, organism-based; conditions: in vivo, po, 240 h; in short: as §4
[15] = test system: Rattus norvegicus; test: Hypolipidemic activity in Wistar rat assessed as reduction in plasma cholesterol level at 456 umol/kg/day administered through diet for 10 days; assay type: functional; conditions: 240 h; in short: as §1
[16] = test system: Rattus norvegicus; test: Hypolipidemic activity in Wistar rat assessed as reduction in plasma triglyceride level at 456 umol/kg/day administered through diet for 10 days; assay type: functional; conditions: 240 h
[17] = test system: Rattus norvegicus; test: Hypolipidemic activity in Wistar rat assessed as reduction in plasma cholesterol level at 374 umol/kg/day administered through diet for 4 days; assay type: functional; conditions: 96 h
In short: (§5)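 Young male Wistar rats, 170-190 g at start, in groups of six, given compound mixed into Purina Lab Chow ad libitum for 4 or 10 days as stated. Daily dose was calculated from food consumption and body weight. Plasma was taken by cardiac puncture at the end and cholesterol measured by automated procedure. Results are % reduction versus a concurrent untreated control group, with Student's t test.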

[18] = test system: Rattus norvegicus; test: Increase in liver weight in Wistar rat at 374 umol/kg/day administered through diet for 4 days; assay type: ADME, organism-based; conditions: in vivo, po, 96 h; in short: as §3
[19] = test system: Rattus norvegicus; test: Hypolipidemic activity in Wistar rat assessed as reduction in plasma triglyceride level at 374 umol/kg/day administered through diet for 4 days; assay type: functional; conditions: 96 h; in short: as §2
[20] = test system: Rattus norvegicus; test: Hypolipidemic activity in Wistar rat assessed as reduction in plasma triglyceride level at 420 umol/kg/day administered through diet for 4 days; assay type: functional; conditions: 96 h; in short: as §2
[21] = test system: Rattus norvegicus; test: Increase in liver weight in Wistar rat at 499 umol/kg/day administered through diet for 4 days; assay type: ADME, organism-based; conditions: in vivo, po, 96 h; in short: as §3
[22] = test system: Rattus norvegicus; test: Hypolipidemic activity in Wistar rat assessed as reduction in plasma triglyceride level at 499 umol/kg/day administered through diet for 4 days; assay type: functional; conditions: 96 h; in short: as §2
[23] = test system: Rattus norvegicus; test: Hypolipidemic activity in Wistar rat assessed as reduction in plasma cholesterol level at 499 umol/kg/day administered through diet for 4 days; assay type: functional; conditions: 96 h; in short: as §1
[24] = test system: Rattus norvegicus; test: Hypolipidemic activity in Wistar rat assessed as reduction in plasma triglyceride level at 606 umol/kg/day administered through diet for 10 days; assay type: functional; conditions: 240 h
[25] = test system: Rattus norvegicus; test: Increase in liver weight in Wistar rat at 606 umol/kg/day administered through diet for 10 days; assay type: ADME, organism-based; conditions: in vivo, po, 240 h
[26] = test system: Rattus norvegicus; test: Hypolipidemic activity in Wistar rat assessed as reduction in plasma cholesterol level at 606 umol/kg/day administered through diet for 10 days; assay type: functional; conditions: 240 h; in short: as §2
[27] = test system: Rattus norvegicus; test: Hypolipidemic activity in Wistar rat assessed as reduction in plasma triglyceride level at 443 umol/kg/day administered through diet for 4 days; assay type: functional; conditions: 96 h; in short: as §2
[28] = test system: Rattus norvegicus; test: Hypolipidemic activity in Wistar rat assessed as reduction in plasma cholesterol level at 443 umol/kg/day administered through diet for 4 days; assay type: functional; conditions: 96 h; in short: as §1
[29] = test system: Rattus norvegicus; test: Hypolipidemic activity in Wistar rat assessed as reduction in plasma cholesterol level at 491 umol/kg/day administered through diet for 4 days; assay type: functional; conditions: 96 h; in short: as §1
[30] = test system: Rattus norvegicus; test: Increase in liver weight in Wistar rat at 491 umol/kg/day administered through diet for 4 days; assay type: ADME, organism-based; conditions: in vivo, po, 96 h
[31] = test system: Rattus norvegicus; test: Hypolipidemic activity in Wistar rat assessed as reduction in plasma triglyceride level at 491 umol/kg/day administered through diet for 4 days; assay type: functional; conditions: 96 h
[32] = test system: Rattus norvegicus; test: Hypolipidemic activity in Wistar rat assessed as reduction in plasma cholesterol level at 411 umol/kg/day administered through diet for 10 days; assay type: functional; conditions: 240 h; in short: as §5
[33] = test system: Rattus norvegicus; test: Hypolipidemic activity in Wistar rat assessed as reduction in plasma triglyceride level at 411 umol/kg/day administered through diet for 10 days; assay type: functional; conditions: 240 h
[34] = test system: Rattus norvegicus; test: Hypolipidemic activity in Wistar rat assessed as reduction in plasma cholesterol level at 675 umol/kg/day administered through diet for 10 days; assay type: functional; conditions: 240 h; in short: as §2
[35] = test system: Rattus norvegicus; test: Increase in liver weight in Wistar rat at 675 umol/kg/day administered through diet for 10 days; assay type: ADME, organism-based; conditions: in vivo, po, 240 h
[36] = test system: Rattus norvegicus; test: Hypolipidemic activity in Wistar rat assessed as reduction in plasma triglyceride level at 675 umol/kg/day administered through diet for 10 days; assay type: functional; conditions: 240 h

Structure (SMILES): CCCCCCCCCCCCCCCCCCOc1ccc(C(=O)O)o1
inhibition in vivo at 420 µmol/kg [11]: 18%
Activity [12]: 0%
inhibition in vivo at 420 µmol/kg [13]: 53%
Activity [14]: 18%

Structure (SMILES): CCCCCCCCCCCCCCCCOc1ccccc1C(=O)CC(=O)OC
inhibition in vivo at 456 µmol/kg [15]: 10%
inhibition in vivo at 456 µmol/kg [16]: 23%

Structure (SMILES): CCCCCCCCCCCCCCOc1ccc(C(=O)C(F)(F)F)o1
inhibition in vivo at 420 µmol/kg [11]: 2%
Activity [12]: 0%
inhibition in vivo at 420 µmol/kg [20]: 30%

Structure (SMILES): CCCCCCc1ccc(C(=O)CC(=O)OC)cc1
inhibition in vivo at 606 µmol/kg [24]: 35%
Activity [25]: 2%
inhibition in vivo at 606 µmol/kg [26]: 2%

Structure (SMILES): CCCCCCCCCCCCCCSc1ccc(C(=O)O)o1
inhibition in vivo at 443 µmol/kg [27]: 62%
inhibition in vivo at 443 µmol/kg [28]: 18%

Structure (SMILES): CCCCCCCCCCc1ccc(C(=O)CC(=O)OC)cc1
inhibition in vivo at 411 µmol/kg [32]: 30%
inhibition in vivo at 411 µmol/kg [33]: 69%

Structure (SMILES): CCCCCCOc1ccc(C(=O)O)cc1
inhibition in vivo at 675 µmol/kg [34]: 6%
Activity [35]: 1%
inhibition in vivo at 675 µmol/kg [36]: 16%

The next lines start with results.

Activity [2]: 5%
Structure (SMILES): CCCCCCCCCCCCCCOc1ccc(C(=O)N(CC)CC)cc1
inhibition in vivo at 449 µmol/kg [1]: 0%
inhibition in vivo at 449 µmol/kg [3]: 0%

Activity [6]: 7%
Structure (SMILES): CCCCCCCCCCCCCCOc1ccc(C(N)=O)o1
inhibition in vivo at 482 µmol/kg [4]: 14%
inhibition in vivo at 482 µmol/kg [5]: 0%

Activity [8]: 0%
Activity [9]: 8%
Structure (SMILES): CCCCCCCCCCCCCCOc1ccc(C(=O)OC)o1
inhibition in vivo at 430 µmol/kg [7]: 32%
inhibition in vivo at 430 µmol/kg [10]: 67%

Activity [18]: 0%
Structure (SMILES): CCCCCCCCCCCCCCCCOc1ccc(C(=O)CCC(=O)O)cc1
inhibition in vivo at 374 µmol/kg [17]: 15%
inhibition in vivo at 374 µmol/kg [19]: 42%

Activity [21]: 0%
Structure (SMILES): CCCCCCCCCCCCCCOc1ccc(C(C)=O)o1
inhibition in vivo at 499 µmol/kg [22]: 21%
inhibition in vivo at 499 µmol/kg [23]: 0%

Activity [30]: 0%
Structure (SMILES): CCCCCCCCCCCCCCOc1ccccc1C(=O)OC
inhibition in vivo at 491 µmol/kg [29]: 0%
inhibition in vivo at 491 µmol/kg [31]: 0%
